Legend:
Pseudomonas aeruginosa [1] = assay: Potentiation of moxifloxacin-induced antibacterial activity against MDR/XDR Pseudomonas aeruginosa isolate 91433 devoid of GyrA T83I mutant assessed as fold reduction in moxifloxacin MIC at 9 uM incubated for 18 hrs by broth microdilution method; assay type: functional
How it was run: (§1)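 CLSI broth microdilution. Overnight cultures were set to 0.5 McFarland in saline, diluted 1:50 in Mueller-Hinton broth to a final 5 × 10^5 CFU/mL, and incubated 18 h at 37 °C against 2-fold antibiotic dilutions. A fixed adjuvant level was present throughout. MIC = lowest concentration with no visible turbidity, confirmed at 590 nm. Potentiation = fold drop in antibiotic MIC versus antibiotic alone.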

Pseudomonas aeruginosa [2] = assay: Potentiation of moxifloxacin-induced antibacterial activity against MDR/XDR Pseudomonas aeruginosa isolate PA260-97103 harboring GyrA T83I mutant assessed as fold reduction in moxifloxacin MIC at 9 uM incubated for 18 hrs by broth microdilution method; assay type: functional; how it was run: as §1
Klebsiella pneumoniae [3] = assay: Potentiation of minocycline-induced antibacterial activity against Klebsiella pneumoniae 113250 assessed as fold reduction in minocycline MIC at 4.1 uM incubated for 18 hrs by broth dilution method; assay type: functional
How it was run: (§2)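 Antibiotic MIC determined by CLSI broth microdilution (MHB, 5 × 10^5 CFU/mL, 18 h, 37 °C), once alone and once with a fixed concentration of the adjuvant. Potentiation is the ratio of the antibiotic MIC alone to its MIC in the presence of the adjuvant.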

Pseudomonas aeruginosa [4] = assay: Antimicrobial activity against XDR Pseudomonas aeruginosa isolate PA264 infected in Galleria mellonella larvae assessed as survival rate at 50 mg/kg co-administered with 50 mg/kg rifampicin at 2 hrs post-inoculation measured after 24 hrs relative to control; assay type: functional
How it was run: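 G. mellonella larvae were injected with ~5 CFU of P. aeruginosa PA264 (10 µL of 5 × 10^2 CFU/mL in PBS) and held 2 h at 37 °C. A single 10 µL injection followed: monotherapy or rifampicin + compound (25+25, 50+50 or 75+75 mg/kg), with PBS as control. Larvae kept at 37 °C were scored every 6 h to 24 h; dead = no response to touch. n = 30 (two runs of 15); Kaplan-Meier.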

Klebsiella pneumoniae [5] = assay: Synergistic antibacterial activity against Klebsiella pneumoniae 113250 assessed as fractional inhibitory concentration index in presence of rifampicin incubated for 18 hrs by broth dilution method; assay type: functional
How it was run: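 Checkerboard titration of the adjuvant against the antibiotic, run under the CLSI microdilution conditions (MHB, 5 × 10^5 CFU/mL, 18 h, 37 °C). Each agent's FIC is its MIC in combination divided by its MIC alone; FICI is the sum of the two FICs. FICI ≤0.5 was read as synergy, >0.5–4.0 as no interaction, and >4.0 as antagonism.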

Klebsiella pneumoniae [6] = assay: Potentiation of rifampicin-induced antibacterial activity against Klebsiella pneumoniae 113250 assessed as fold reduction in rifampicin MIC at 4.1 uM incubated for 18 hrs by broth dilution method; assay type: functional; how it was run: as §2
Escherichia coli = assay: Antimicrobial activity against Escherichia coli 107115 incubated for 18 hrs by broth dilution method; assay type: functional; details: Escherichia coli, 107115, 18 h
How it was run: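 Broth microdilution per CLSI: overnight cultures set to 0.5 McFarland in saline, diluted 1:50 in Mueller-Hinton broth to a final 5 × 10^5 CFU/mL, added to 2-fold serial dilutions, incubated 18 h at 37 °C; MIC is the lowest concentration without visible turbidity, confirmed at 590 nm.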

Acinetobacter baumannii [7] = assay: Synergistic antibacterial activity against multidrug-resistant Acinetobacter baumannii AB030 assessed as fractional inhibitory concentration index in presence of minocycline incubated for 18 hrs by broth dilution method; assay type: functional
Pseudomonas aeruginosa [8] = assay: Potentiation of rifampicin-induced antimicrobial activity against MDR/XDR Pseudomonas aeruginosa isolate 100036 harboring GyrA Thr83Ile mutant assessed as rifampicin MIC80 incubated for 18 hrs by broth microdilution method (reference value: 16 microg/ml); assay type: functional; details: isolate 100036, 18 h
Pseudomonas aeruginosa [9] = assay: Disruption of electrical component of PMF with transmembrane chemical component increment in Pseudomonas aeruginosa PAO1 membrane assessed as increase in tetracycline uptake measured every 1 min for 30 mins by fluorescence based assay; assay type: organism-based; details: Bacterial membrane
How it was run: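 P. aeruginosa PAO1 was grown to OD600 0.6, washed and resuspended in 10 mM HEPES pH 7.2, then treated with varying compound concentrations plus […] tetracycline. Fluorescence (ex 405/em 535 nm) was read each minute for 30 min at room temperature. Triplicates, averaged.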

Pseudomonas aeruginosa [10] = assay: Potentiation of minocycline-induced antimicrobial activity against MDR/XDR Pseudomonas aeruginosa isolate 101243 devoid of GyrA Thr83Ile mutant assessed as minocycline MIC50 incubated for 18 hrs by broth microdilution method (reference value: 16 microg/ml); assay type: functional; details: isolate 101243, 18 h
Pseudomonas aeruginosa [11] = assay: Potentiation of minocycline-induced antimicrobial activity against MDR/XDR Pseudomonas aeruginosa isolate 101885 harboring GyrA Thr83Ile mutant assessed as minocycline MIC50 incubated for 18 hrs by broth microdilution method (reference value: 16 microg/ml); assay type: functional; details: isolate 101885, 18 h
Pseudomonas aeruginosa [12] = assay: Potentiation of moxifloxacin-induced antibacterial activity against MDR/XDR Pseudomonas aeruginosa isolate 91433 devoid of GyrA T83I mutant assessed as fold reduction in moxifloxacin MIC at 7.5 uM incubated for 18 hrs by broth microdilution method; assay type: functional; how it was run: as §1
Pseudomonas aeruginosa [13] = assay: Potentiation of minocycline-induced antimicrobial activity against MDR/XDR Pseudomonas aeruginosa isolate PA264-104354 harboring GyrA Thr83Ile mutant assessed as minocycline MIC50 incubated for 18 hrs by broth microdilution method (reference value: 16 microg/ml); assay type: functional; details: isolate PA264-104354, 18 h
Pseudomonas aeruginosa [14] = assay: Potentiation of moxifloxacin-induced antibacterial activity against MDR/XDR Pseudomonas aeruginosa isolate 101243 devoid of GyrA T83I mutant assessed as fold reduction in moxifloxacin MIC at 7.5 uM incubated for 18 hrs by broth microdilution method; assay type: functional; how it was run: as §1
Acinetobacter baumannii [15] = assay: Synergistic antibacterial activity against multidrug-resistant Acinetobacter baumannii AB031 assessed as fractional inhibitory concentration index in presence of rifampicin incubated for 18 hrs by broth dilution method; assay type: functional
Pseudomonas aeruginosa [16] = assay: Potentiation of minocycline-induced antibacterial activity against MDR/XDR Pseudomonas aeruginosa isolate PA264-104354 harboring GyrA T83I mutant assessed as fold reduction in minocycline MIC at 7.5 uM incubated for 18 hrs by broth microdilution method; assay type: functional
Pseudomonas aeruginosa [17] = assay: Potentiation of minocycline-induced antimicrobial activity against MDR/XDR Pseudomonas aeruginosa isolate 100036 harboring GyrA Thr83Ile mutant assessed as minocycline MIC80 incubated for 18 hrs by broth microdilution method (reference value: 32 microg/ml); assay type: functional; details: isolate 100036, 18 h
Pseudomonas aeruginosa [18] = assay: Potentiation of rifampicin-induced antimicrobial activity against MDR/XDR Pseudomonas aeruginosa isolate PA262-101856 harboring GyrA Thr83Ile mutant assessed as rifampicin MIC50 incubated for 18 hrs by broth microdilution method (reference value: 8 microg/ml); assay type: functional; details: isolate PA262-101856, 18 h
Acinetobacter baumannii [19] = assay: Potentiation of rifampicin-induced antibacterial activity against multidrug-resistant Acinetobacter baumannii AB031 assessed as fold reduction in rifampicin MIC at 7.5 uM incubated for 18 hrs by broth dilution method; assay type: functional; how it was run: as §1

Cl.Cl.Cl.Cl.Cl.Cl.NC[C@H]1O[C@H](O[C@H]2[C@H](OCCCCCCCCCCN3CCN(Cc4cccc5ccccc45)CC3)[C@@H](O)[C@H](N)C[C@@H]2N)[C@H](N)C[C@@H]1O
fold change (FC) (Pseudomonas aeruginosa [1]): 8 | fold change (FC) (Pseudomonas aeruginosa [2]): 128

Cl.Cl.Cl.Cl.Cl.NC[C@H]1O[C@H](O[C@H]2[C@H](OCCCCCCCCCCCCN3CCN(c4cc5c(cc4F)c(=O)c(C(=O)O)cn5C4CC4)CC3)[C@@H](O)[C@H](N)C[C@@H]2N)[C@H](N)C[C@@H]1O
fold change (FC) (Klebsiella pneumoniae [3]): 2 | survival at 50 mg/kg (Pseudomonas aeruginosa [4]): 33% | fractional inhibitory concentration index (FICI) (Klebsiella pneumoniae [5]): 0.039 | fold change (FC) (Klebsiella pneumoniae [6]): 128 | MIC (Escherichia coli): 32 µg/mL

COc1c(N2C[C@@H]3CCCN(CCCCCCCCCCCCO[C@@H]4[C@@H](O)[C@H](N)C[C@H](N)[C@H]4O[C@H]4O[C@H](CN)[C@@H](O)C[C@H]4N)[C@@H]3C2)c(F)cc2c(=O)c(C(=O)O)cn(C3CC3)c12.Cl.Cl.Cl.Cl.Cl
fractional inhibitory concentration index (FICI) (Acinetobacter baumannii [7]): >1 | MIC80 (Pseudomonas aeruginosa [8]): 0.13 µg/mL | Activity (Pseudomonas aeruginosa [9]): Dose-dependent effect | MIC50 (Pseudomonas aeruginosa [10]): 0.5 µg/mL | MIC50 (Pseudomonas aeruginosa [11]): 0.5 µg/mL | fold change (FC) (Pseudomonas aeruginosa [12]): 16 | MIC50 (Pseudomonas aeruginosa [13]): 0.5 µg/mL | fold change (FC) (Pseudomonas aeruginosa [14]): 32 | fractional inhibitory concentration index (FICI) (Acinetobacter baumannii [15]): 0.04 | fold change (FC) (Pseudomonas aeruginosa [16]): 64 | MIC80 (Pseudomonas aeruginosa [17]): 1 µg/mL | MIC50 (Pseudomonas aeruginosa [18]): 0.06 µg/mL | fold change (FC) (Acinetobacter baumannii [19]): 64
